# The whole screen tested about 130,000 compounds, of which about 900 (0.69%) were called active. The sample holds actives, similar compounds and a random draw of the others, so the mix is not that of the screen.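 How the source made its calls: active means inhibition above a set limit, placed 3 SD over the median of all compounds (cut at about 26% in these data); inactive means the rest.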
# Assay: rescue of nicotinamide-shortened yeast lifespan – S. cerevisiae, OD615, primary screen (AID 775);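 further: 0% = nicotinamide-treated wells and 100% = cells grown without nicotinamide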
# Conditions: S. cerevisiae growth with nicotinamide, at 10 µM, active compounds read high, deaD strain in restrictive glucose medium
# In short: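 Test system – modified budding yeast, DeaD strain · Compound – single dose 10 µM compound, 0.25% DMSO · Times – culture preincubation 4 h, compound exposure 48 h, both 30 °C · Detection – optical density (absorbance) at 615 nm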
row,SMILES,inhibition of the nicotinamide effect
1,COc1cc(C(c2c(O)c3ccccc3oc2=O)c2c(C)n(C)n(-c3ccccc3)c2=O)ccc1O (stereo not given),0.56% (inactive)
2,Cn1c(O)c(C=NCCCC(=O)O)c(=O)n(C)c1=O,-5.17% (inactive)
3,O=C(CCNS(=O)(=O)c1ccccc1)Nc1ccc(Cl)cc1C(=O)c1ccccc1,0.6% (inactive)
4,COc1ccc(C(=O)CC2C(=O)N(C)C(=O)N(C)C2=O)cc1,31% (active)
5,CC(=NC1CCN(Cc2ccccc2)CC1)c1c(O)n(C)c(=O)n(C)c1=O,-9.29% (inactive)
6,CCCCCn1c(=O)c(C(=O)NCc2ccccn2)c(O)c2ccccc21,36.3% (active)
7,CN(C)CC1CCCCC1OC(=O)c1ccc(Cl)c(Cl)c1 (stereo not given),2.28% (inactive)
8,CC(C(=O)Nc1ccc(Cl)cc1Cl)N1CC=C(c2ccccc2)CC1 (stereo not given),-1.28% (inactive)
9,O=C1NC(=O)N(c2ccc(F)cc2)C(=O)/C1=C/c1ccc2c(c1)CCCN2Cc1ccccc1,-3.32% (inactive)
10,CCCCCn1c(=O)c(C(=O)Nc2c(C)n(C)n(-c3ccccc3)c2=O)c(O)c2ccccc21,0.87% (inactive)
11,Cc1ccc(-n2c(-c3ccc([N+](=O)[O-])cc3)nc3ccccc3c2=O)cc1,2.14% (inactive)
12,Cc1ccc(-n2c(C)cc(/C=C3\C(=O)NC(=O)N(C)C3=O)c2C)cc1C,4.25% (inactive)
13,CC(=C1C(=O)c2ccccc2C1=O)N1CCN(CCN=Cc2c(O)n(C)c(=O)n(C)c2=O)CC1,26.9% (active)
14,CN1CCN(C(=S)SCC(=O)Nc2ccc(Cl)cc2C(=O)c2ccccc2)CC1,2.18% (inactive)
15,CNC(=S)N/N=C1\C2CN3CCN(C2)CC1(c1ccccc1)C3,6.05% (inactive)
16,O=C(N/N=C/c1c(O)n(Cc2ccccc2)c(=O)[nH]c1=O)c1ccccc1,-4.35% (inactive)
17,C=CCn1c(O)c(/C=N/N2CCOCC2)c(=O)[nH]c1=S,-2.87% (inactive)
18,CN(C)C(=O)Oc1cc(=O)n2c3c(cccc13)CCC2,-0.91% (inactive)
19,COc1ccc(C(=O)C2CN(C)CC2C(=O)c2ccc(OC)cc2)cc1 (stereo not given),-7.58% (inactive)
20,Cc1ccnc(-n2c(C)cc(/C=C3\C(=O)NC(=S)N(C)C3=O)c2C)c1,43.7% (active)
